Measurements taken from ChEMBL document CHEMBL1141456, “Ca2+ channel alpha2-delta ligands for the treatment of neuropathic pain” (J Med Chem, 2007).

Experiments:
[1] = Displacement of [3H]gabapentin from alpha2-delta calcium channel in pig brain; set-up: species or system Sus scrofa
In short: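 Competition binding of [3H]gabapentin to partially purified pig forebrain membranes. IC50, in nM, is the concentration giving half-maximal inhibition of specific [3H]gabapentin binding.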

[2] = Dissociation constant, pKa of the compound; format: physicochemical

SMILES	IC50 [1] [µM]	pKa [2]
Cn1nnnc1CC1(CN)CCCCC1	> 10	
NCC1(Cc2n[nH]c(=O)o2)CCCCC1	> 10	7.18
NCC1(CC(=O)O)CCCCC1 [GABAPENTIN]	0.087	4.1
CC(C)CC(CN)c1nnn[nH]1 (stereo not given)	0.17	3.74
NCC1(Cc2nnn[nH]2)CCCCCC1	0.1	
NCC1(Cc2noc(=O)[nH]2)CCCCC1		5.24
NCC1(Cc2nnn[nH]2)CCCCC1	0.1	
